Read-outs that look alike come from different tables or passages of the source.
How the values were obtained:
CYP2C8 = settings: cited from earlier work
CYP3A4 = settings: cited from earlier work
[1] = cited from earlier work
[2] = type: in vivo; settings: beagle dogs
[3] = Stability of ripretinib in beagle dog plasma under four conditions; type: in vitro ADME; settings: room temperature, autosampler, freeze-thaw, frozen storage; 2.5, 100, 750 ng/mL
Summary of the method: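 Dog plasma spiked with test compound at 2.5, 100 and 750 ng/mL, six replicates per level. Stability checked at room temperature, in frozen storage, through freeze-thaw, and as processed extracts in the autosampler. Samples taken with avapritinib IS through 1 mol/L NaOH and ethyl acetate extraction, dried under nitrogen, reconstituted in mobile phase; quantified by UPLC-MS/MS (C18, 0.1% formic acid/acetonitrile gradient).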

[4] = oral administration of 150 mg of ripretinib
[5] = single dose of ripretinib 150 mg, patients
[6] = combined with itraconazole vs ripretinib alone
[7] = combined with voriconazole vs ripretinib alone

For CCn1c(=O)c(-c2cc(NC(=O)Nc3ccccc3)c(F)cc2Br)cc2cnc(N)cc21 [DP-5439], the “inhibition of CYP2C8” value (CYP2C8) is given as “could inhibit”.
In the case of CCC(C)n1ncn(-c2ccc(N3CCN(c4ccc(OCC5COC(Cn6cncn6)(c6ccc(Cl)cc6Cl)O5)cc4)CC3)cc2)c1=O (centres unmarked) [Itraconazole], the “inhibition of CYP3A4” value (CYP3A4) is given as “strong inhibitor”.
In the case of CCn1c(=O)c(-c2cc(NC(=O)Nc3ccccc3)c(F)cc2Br)cc2cnc(NC)cc21 [Ripretinib], the “inhibition of CYP2C8” value (CYP2C8) is listed as “could inhibit”, the “median time to reach Cmax” value [1, 4] is listed as 4 h and the “time to reach a steady state” value [1, 4] is listed as 14 days. For the same molecule, the “mean AUC0-12h” value [1, 5] was 3773 ng·h/mL, the “mean AUC0-24h” value [1, 5] was 6634 ng·h/mL and the “mean Cmax” value [1, 5] was 502 ng/mL. For the same molecule, the “increase of AUC0→t of ripretinib” value [2, 6] was 36.35%, the “increase of Cmax of ripretinib” value [2, 6] was 38.35% and the “increase of AUC0→t of ripretinib” value [2, 7] was 25.52%. The “increase of Cmax of ripretinib” value [2, 7] was 27.44% and the “stability in plasma under four conditions” value [3] was “good stability”.
In the case of C[C@@H](c1ncncc1F)[C@](O)(Cn1cncn1)c1ccc(F)cc1F [voriconazole], the “inhibition of CYP3A4” value (CYP3A4) is listed as “moderate inhibitor”.

— article PMC8643159 (Drug Design, Development and Therapy, 2021)
